Measured values from ChEMBL document CHEMBL3621189, “Identification of non-peptidic cysteine reactive fragments as inhibitors of cysteine protease rhodesain” (Bioorg Med Chem Lett, 2015).
Activity calls are given as the source filed them. No cut-off for these calls is given here.

Columns and labels:
[1] = biological target: Rhodesain (Trypanosoma brucei rhodesiense) (UniProt Q95PM0); assay: Time-dependent inhibition of Trypanosoma brucei rhodesiense Rhodesain expressed in Pichia pastoris using Z-Phe-Arg-AMC as substrate assessed as ratio of Kinact to Ki preincubated for 30 mins followed by substrate addition measured for 7 mins by fluorescence assay
[2] = test system: Trypanosoma brucei brucei; assay: Antitrypanosomal activity against Trypanosoma brucei brucei 427 assessed as growth inhibition after 24 hrs by Alamar Blue assay; format: functional, organism-based; conditions: Trypanosoma brucei, 427, 24 h
HepG2 = assay: Cytotoxicity against human HepG2 cells after 72 hrs by MTT assay; format: cell-based; conditions: HepG2, 72 h
[3] = biological target: Rhodesain (Trypanosoma brucei rhodesiense) (UniProt Q95PM0); assay: Inhibition of Trypanosoma brucei rhodesiense Rhodesain expressed in Pichia pastoris using Z-Phe-Arg-AMC as substrate at 10 uM preincubated for 30 mins followed by substrate addition by fluorescence assay relative to control
Procedure, shortened: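 Single-concentration enzymatic screen of a 200-member cysteine-reactive electrophilic fragment library at 10 μM against rhodesain, scored as percent inhibition. Actives were retested at 10 μM in a confirmatory enzymatic assay.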

Chain of Rhodesain (Trypanosoma brucei rhodesiense) (Q95PM0 1-450): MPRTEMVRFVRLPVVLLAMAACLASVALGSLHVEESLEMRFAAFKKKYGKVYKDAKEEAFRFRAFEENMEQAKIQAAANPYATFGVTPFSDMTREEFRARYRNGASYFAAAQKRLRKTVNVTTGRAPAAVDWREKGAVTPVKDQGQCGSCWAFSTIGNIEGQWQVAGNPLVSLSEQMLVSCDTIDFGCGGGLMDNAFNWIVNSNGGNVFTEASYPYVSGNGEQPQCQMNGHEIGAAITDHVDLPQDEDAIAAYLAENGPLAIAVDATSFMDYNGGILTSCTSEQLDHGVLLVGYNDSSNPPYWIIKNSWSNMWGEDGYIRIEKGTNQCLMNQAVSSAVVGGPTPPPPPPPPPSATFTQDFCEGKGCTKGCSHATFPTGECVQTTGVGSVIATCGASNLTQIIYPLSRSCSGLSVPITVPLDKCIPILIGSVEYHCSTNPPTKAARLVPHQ

| Compound | Ratio [1] [M⁻¹ s⁻¹] | IC50 [2] [µM] | inhibition [1] | inhibition [3] [%] | IC50 (HepG2) [µM] |
| --- | --- | --- | --- | --- | --- |
| CC(C)CC(=O)N1CCC(C(=O)NC/C=C/S(C)(=O)=O)CC1 | – | > 50 | inactive | < 40 | > 150 |
| COC(=O)/C=C/CNC(=O)c1cc(-c2ccc(C)cc2)on1 | 13.2 | 43.4 | – | – | > 150 |
| COC(=O)/C=C/CNC(=O)C1CCN(C(=O)CC(C)C)CC1 | – | > 50 | inactive | < 40 | > 150 |

The next compounds have a lower IC50 [2] than those just listed; values first:

| Ratio [1] [M⁻¹ s⁻¹] | IC50 [2] [µM] | inhibition [1] | inhibition [3] [%] | Compound | IC50 (HepG2) [µM] |
| --- | --- | --- | --- | --- | --- |
| 18.3 | 30.3 | – | – | COC(=O)/C=C/CNC(=O)c1sc(-c2ccccc2F)nc1C | > 150 |
| 3.47 | 30.2 | – | < 40 | Cc1nc(-c2ccccc2F)sc1C(=O)NC/C=C/S(C)(=O)=O | 69 |
| – | 29.5 | inactive | < 40 | Cc1ccc(-c2cc(C(=O)NC/C=C/S(C)(=O)=O)no2)cc1 | 76 |
